Assay results taken from ChEMBL document CHEMBL1151243, “New cytotoxic oleanane-type triterpenoids from the cones of Liquidamber styraciflua” (2004).

Assays:
Type in all cases: functional
DU-145 = test: Cytotoxicity against human DU145 cells after 48 hrs by SRB assay; settings: DU-145, 48 h
Method in brief: (§1)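 Cells plated at suitable density in RPMI 1640 with 5% fetal bovine serum and left overnight to attach, then exposed to compound for 48 h. Growth measured by sulforhodamine B staining. GI50 (50% growth inhibition) computed from percent-growth values.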

OVCAR-8 = test: Cytotoxicity against human OVCAR8 cells after 48 hrs by SRB assay; settings: OVCAR-8, 48 h; method in brief: as §1
NCI-H522 = test: Cytotoxicity against human NCI-H522 cells after 48 hrs by SRB assay; settings: NCI-H522, 48 h; method in brief: as §1
OVCAR-4 = test: Cytotoxicity against human OVCAR4 cells after 48 hrs by SRB assay; settings: OVCAR-4, 48 h; method in brief: as §1
MKN-7 = test: Cytotoxicity against human MKN7 cells after 48 hrs by SRB assay; settings: MKN-7, 48 h; method in brief: as §1
SF-295 = test: Cytotoxicity against human SF295 cells after 48 hrs by SRB assay; settings: SF-295, 48 h; method in brief: as §1
U-251 = test: Cytotoxicity against human U251 cells after 48 hrs by SRB assay; settings: U-251, 48 h; method in brief: as §1
DMS-114 = test: Cytotoxicity against human DMS114 cells after 48 hrs by SRB assay; settings: DMS-114, 48 h; method in brief: as §1
SF-268 = test: Cytotoxicity against human SF268 cells after 48 hrs by SRB assay; settings: SF-268, 48 h; method in brief: as §1
PC-3 = test: Cytotoxicity against human PC3 cells after 48 hrs by SRB assay; settings: PC-3, 48 h; method in brief: as §1
HCT-116 = test: Cytotoxicity against human HCT116 cells after 48 hrs by SRB assay; settings: HCT-116, 48 h; method in brief: as §1
MKN-74 = test: Cytotoxicity against human MKN74 cells after 48 hrs by SRB assay; settings: MKN-74, 48 h; method in brief: as §1
KM12 = test: Cytotoxicity against human KM12 cells after 48 hrs by SRB assay; settings: KM12, 48 h; method in brief: as §1
ACHN = test: Cytotoxicity against human ACHN cells after 48 hrs by SRB assay; method in brief: as §1
[1] = Cytotoxicity against human MKN1 cells after 48 hrs by SRB assay; settings: MKN-1, 48 h; method in brief: as §1
NCI-H23 = test: Cytotoxicity against human NCI-H23 cells after 48 hrs by SRB assay; settings: NCI-H23, 48 h; method in brief: as §1
HCC 2998 = test: Cytotoxicity against human HCC2998 cells after 48 hrs by SRB assay; settings: HCC 2998, 48 h; method in brief: as §1
SK-OV-3 = test: Cytotoxicity against human SKOV3 cells after 48 hrs by SRB assay; settings: SK-OV-3, 48 h; method in brief: as §1
OVCAR-3 = test: Cytotoxicity against human OVCAR-3 cells after 48 hrs by SRB assay; settings: OVCAR-3, 48 h; method in brief: as §1
MCF7 = test: Cytotoxicity against human MCF7 cells after 48 hrs by SRB assay; settings: MCF7, 48 h; method in brief: as §1
HCT-15 = test: Cytotoxicity against human HCT15 cells after 48 hrs by SRB assay; settings: HCT-15, 48 h; method in brief: as §1
MKN-28 = test: Cytotoxicity against human MKN28 cells after 48 hrs by SRB assay; settings: MKN-28, 48 h; method in brief: as §1
NCI-H460 = test: Cytotoxicity against human NCI-H460 cells after 48 hrs by SRB assay; settings: NCI-H460, 48 h; method in brief: as §1
MDA-MB-231 = test: Cytotoxicity against human MDA-MB-231 cells after 48 hrs by SRB assay; settings: MDA-MB-231, 48 h; method in brief: as §1
LOX IMVI = test: Cytotoxicity against human LOXIMVI cells after 48 hrs by SRB assay; method in brief: as §1
SNB-75 = test: Cytotoxicity against human SNB75 cells after 48 hrs by SRB assay; settings: SNB-75, 48 h; method in brief: as §1
[2] = Cytotoxicity against human HBC4 cells after 48 hrs by SRB assay; settings: HBC4, 48 h; method in brief: as §1
St-4 = test: Cytotoxicity against human St-4 cells after 48 hrs by SRB assay; settings: St-4, 48 h; method in brief: as §1
[3] = Cytotoxicity against human BSY1 cells after 48 hrs by SRB assay; settings: BSY-1, 48 h; method in brief: as §1
SF-539 = test: Cytotoxicity against human SF539 cells after 48 hrs by SRB assay; settings: SF-539, 48 h; method in brief: as §1
DMS-273 = test: Cytotoxicity against human DMS273 cells after 48 hrs by SRB assay; settings: DMS-273, 48 h; method in brief: as §1
SNB-78 = test: Cytotoxicity against human SNB78 cells after 48 hrs by SRB assay; settings: SNB-78, 48 h; method in brief: as §1
[4] = Cytotoxicity against human HBC5 cells after 48 hrs by SRB assay; settings: HBC5, 48 h; method in brief: as §1
NCI-H226 = test: Cytotoxicity against human NCI-H226 cells after 48 hrs by SRB assay; settings: NCI-H226, 48 h; method in brief: as §1
A549 = test: Cytotoxicity against human A549 cells after 48 hrs by SRB assay; settings: A549, 48 h; method in brief: as §1
[5] = Cytotoxicity against human RXF631L cells after 48 hrs by SRB assay; settings: RXF 631, 48 h; method in brief: as §1
HT-29 = test: Cytotoxicity against human HT-29 cells after 48 hrs by SRB assay; settings: HT-29, 48 h; method in brief: as §1
MKN-45 = test: Cytotoxicity against human MKN45 cells after 48 hrs by SRB assay; settings: MKN-45, 48 h; method in brief: as §1
OVCAR-5 = test: Cytotoxicity against human OVCAR5 cells after 48 hrs by SRB assay; settings: OVCAR-5, 48 h; method in brief: as §1

CC(=O)OC[C@]12CC[C@@H](O)C(C)(C)C1CC[C@]1(C)[C@@H]2CC=C2[C@@H]3CC(C)(C)CC[C@]3(C(=O)O)CC[C@]21C (some centres undefined)
GI50 (DU-145): 13.2 µM
GI50 (OVCAR-8): 11.2 µM
GI50 (NCI-H522): 13.8 µM
GI50 (OVCAR-4): 10 µM
GI50 (MKN-7): 6.61 µM
GI50 (SF-295): 8.71 µM
GI50 (U-251): 6.03 µM
GI50 (DMS-114): 13.5 µM
GI50 (SF-268): 15.5 µM
GI50 (PC-3): 11.5 µM
GI50 (HCT-116): 4.57 µM
GI50 (MKN-74): 7.76 µM
GI50 (KM12): 5.13 µM
GI50 (ACHN): 5.37 µM
GI50 [1]: 11 µM
GI50 (NCI-H23): 8.51 µM
GI50 (HCC 2998): 28.2 µM
GI50 (SK-OV-3): 20.4 µM
GI50 (OVCAR-3): 11 µM
GI50 (MCF7): 8.32 µM
GI50 (HCT-15): 6.46 µM
GI50 (MKN-28): 5.62 µM
GI50 (NCI-H460): 13.8 µM
GI50 (MDA-MB-231): 19.5 µM
GI50 (LOX IMVI): 11.2 µM
GI50 (SNB-75): 15.8 µM
GI50 [2]: 7.94 µM
GI50 (St-4): 9.12 µM
GI50 [3]: 10.7 µM
GI50 (SF-539): 6.31 µM
GI50 (DMS-273): 6.31 µM
GI50 (SNB-78): 15.8 µM
GI50 [4]: 11 µM
GI50 (NCI-H226): 18.6 µM
GI50 (A549): 4.27 µM
GI50 [5]: 11.7 µM
GI50 (HT-29): 3.39 µM
GI50 (MKN-45): 17.8 µM
GI50 (OVCAR-5): 18.2 µM
